Source: ChEMBL document CHEMBL1926621, “New potent 5-HT(2A) receptor ligands containing an N'-cyanopicolinamidine nucleus: Synthesis and in vitro pharmacological evaluation” (Eur J Med Chem, 2012)

What was measured:
[1] = target: T1, 5-hydroxytryptamine receptor 2C (Rattus norvegicus, UniProt P08909); test: Displacement of [3H]mesulergine from Sprague-Dawley rat brain cortex serotonin 5-HT2C receptor after 15 mins by liquid scintillation counting in presence of 5-HT2A blocker, spiperone
T1 sequence (P08909 whole entry): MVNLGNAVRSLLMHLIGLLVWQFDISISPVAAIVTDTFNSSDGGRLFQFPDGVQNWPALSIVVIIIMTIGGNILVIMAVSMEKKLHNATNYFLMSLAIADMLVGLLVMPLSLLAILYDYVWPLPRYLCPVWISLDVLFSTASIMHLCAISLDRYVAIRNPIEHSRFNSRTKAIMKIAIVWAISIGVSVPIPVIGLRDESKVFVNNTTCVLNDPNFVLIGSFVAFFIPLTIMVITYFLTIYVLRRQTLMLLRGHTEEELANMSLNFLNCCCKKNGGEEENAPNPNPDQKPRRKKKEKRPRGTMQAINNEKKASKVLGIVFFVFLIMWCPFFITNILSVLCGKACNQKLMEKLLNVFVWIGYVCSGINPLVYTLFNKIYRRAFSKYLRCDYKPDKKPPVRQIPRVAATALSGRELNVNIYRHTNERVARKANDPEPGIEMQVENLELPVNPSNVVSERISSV
Procedure, shortened: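 Male Sprague-Dawley rat frontal cortex membranes (Tris-HCl/EDTA/MgCl2 pH 7.4, ascorbate, pargyline). 100 nM spiperone in all tubes to block 5-HT2A sites. Mianserin defined nonspecific binding. 15 min at 37 °C, PEI-soaked glass fibre filtration. Six compound concentrations in triplicate. Ki by Cheng-Prusoff.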

[2] = target: 5-hydroxytryptamine receptor 2A (Rattus norvegicus, UniProt P14842); test: Displacement of [3H]ketanserin from Sprague-Dawley rat brain cortex serotonin 5-HT2A receptor after 15 mins by liquid scintillation counting
Sequence of 5-hydroxytryptamine receptor 2A (P14842 whole entry): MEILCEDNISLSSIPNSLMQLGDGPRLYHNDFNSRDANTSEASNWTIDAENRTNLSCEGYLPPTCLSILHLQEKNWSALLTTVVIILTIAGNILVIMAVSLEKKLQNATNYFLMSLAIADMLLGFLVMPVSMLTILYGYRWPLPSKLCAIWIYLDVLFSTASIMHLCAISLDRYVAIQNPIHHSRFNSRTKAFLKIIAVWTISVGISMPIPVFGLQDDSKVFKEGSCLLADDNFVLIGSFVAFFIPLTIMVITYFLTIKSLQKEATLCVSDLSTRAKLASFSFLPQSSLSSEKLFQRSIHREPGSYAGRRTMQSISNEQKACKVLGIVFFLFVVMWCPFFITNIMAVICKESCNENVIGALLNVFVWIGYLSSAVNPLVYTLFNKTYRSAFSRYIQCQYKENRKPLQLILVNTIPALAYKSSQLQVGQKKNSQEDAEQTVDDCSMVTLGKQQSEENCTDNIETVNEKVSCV
Procedure, shortened: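 Male Sprague-Dawley rat frontal cortex membranes in 50 mM Tris-HCl, 0.5 mM EDTA, 10 mM MgCl2 pH 7.4, with 0.1% ascorbate and pargyline. 0.4 nM [3H]ketanserin, 5 mg wet tissue, 15 min at 37 °C. Filtered on PEI-soaked glass fibre. Six compound concentrations in triplicate. IC50 converted to Ki by Cheng-Prusoff.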

[3] = target: T2, 5-hydroxytryptamine receptor 1A (Rattus norvegicus, UniProt P19327); test: Displacement of [3H]-8-OH-DPAT from Sprague-Dawley rat brain cortex serotonin 5-HT1A receptor after 30 mins by liquid scintillation counting
T2 sequence (P19327 whole entry): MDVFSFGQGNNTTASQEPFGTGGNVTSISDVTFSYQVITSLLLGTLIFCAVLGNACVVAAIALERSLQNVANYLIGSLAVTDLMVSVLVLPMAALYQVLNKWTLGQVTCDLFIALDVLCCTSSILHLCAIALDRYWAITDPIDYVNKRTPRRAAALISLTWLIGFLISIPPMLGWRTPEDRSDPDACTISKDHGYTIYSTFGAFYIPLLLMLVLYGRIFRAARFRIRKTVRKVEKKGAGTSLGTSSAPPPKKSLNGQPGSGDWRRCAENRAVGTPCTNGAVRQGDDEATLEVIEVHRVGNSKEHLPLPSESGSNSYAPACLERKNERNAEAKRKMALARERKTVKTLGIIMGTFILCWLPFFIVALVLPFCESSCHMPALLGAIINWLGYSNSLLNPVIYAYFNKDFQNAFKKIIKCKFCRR
Procedure, shortened: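 Male Sprague-Dawley rat (180-220 g) cerebral cortex homogenized in 50 mM Tris-HCl pH 7.7, spun 50,000 g. [3H]-8-OH-DPAT 0.1 nM final, 30 min at 37 °C, GF/B filtration. Test compounds in ethanol or 5% DMSO, six concentrations in triplicate. IC50 by curve fitting, Ki by Cheng-Prusoff using Scatchard-derived KD.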

D(1A) dopamine receptor = D(1A) dopamine receptor (Rattus norvegicus, UniProt P18901); test: Displacement of [3H]SCH-23390 from rat corpora striatum dopamine D1 receptor after 15 mins by liquid scintillation counting
Sequence of D(1A) dopamine receptor (P18901 whole entry): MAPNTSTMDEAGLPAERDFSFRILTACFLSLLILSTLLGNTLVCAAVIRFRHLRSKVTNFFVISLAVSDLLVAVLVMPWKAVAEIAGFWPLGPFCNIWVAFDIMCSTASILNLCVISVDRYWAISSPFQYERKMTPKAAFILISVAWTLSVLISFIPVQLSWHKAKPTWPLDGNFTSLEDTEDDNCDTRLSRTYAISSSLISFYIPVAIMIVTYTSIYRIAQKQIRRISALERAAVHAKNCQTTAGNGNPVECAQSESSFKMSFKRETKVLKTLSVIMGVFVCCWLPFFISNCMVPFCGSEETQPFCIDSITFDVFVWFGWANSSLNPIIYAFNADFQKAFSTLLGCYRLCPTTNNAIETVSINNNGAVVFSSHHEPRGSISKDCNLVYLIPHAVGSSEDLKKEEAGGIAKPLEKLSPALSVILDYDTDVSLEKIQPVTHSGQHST
Procedure, shortened: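 Rat corpora striata homogenized in 50 mM Tris-HCl pH 7.7, spun twice at 50,000 g. Resuspended in Tris-HCl with NaCl, KCl, CaCl2, MgCl2, ascorbic acid and pargyline. 0.4 nM [3H]SCH-23390 final, 3 mg fresh tissue, 15 min at 37 °C. Nonspecific binding with piflutixol. Ki by Cheng-Prusoff from triplicate six-point curves.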

D(2) dopamine receptor = D(2) dopamine receptor (Rattus norvegicus, UniProt P61169); test: Displacement of [3H]spiperone from rat corpora striatum dopamine D2 receptor after 15 mins by liquid scintillation counting
Sequence of D(2) dopamine receptor (P61169 whole entry): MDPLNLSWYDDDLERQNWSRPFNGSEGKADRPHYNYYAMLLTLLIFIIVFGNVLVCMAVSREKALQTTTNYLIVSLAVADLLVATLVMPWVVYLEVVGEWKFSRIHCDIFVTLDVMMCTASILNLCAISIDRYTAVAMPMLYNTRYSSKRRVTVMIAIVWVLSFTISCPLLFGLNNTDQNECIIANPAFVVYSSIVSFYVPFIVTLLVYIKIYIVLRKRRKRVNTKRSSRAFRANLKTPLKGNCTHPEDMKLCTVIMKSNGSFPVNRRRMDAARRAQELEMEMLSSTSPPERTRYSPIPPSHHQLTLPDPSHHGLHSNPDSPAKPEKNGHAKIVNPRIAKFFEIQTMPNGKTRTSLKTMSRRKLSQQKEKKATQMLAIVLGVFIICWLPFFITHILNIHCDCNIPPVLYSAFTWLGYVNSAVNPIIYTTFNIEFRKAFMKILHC
Procedure, shortened: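 Corpora striata membranes in Tris-HCl buffer containing NaCl, KCl, CaCl2, MgCl2, ascorbic acid and pargyline. [3H]spiperone 0.4 nM final, 3 mg fresh tissue, incubated 15 min at 37 °C. GF/B filtration, scintillation counting. Six concentrations in triplicate. IC50 converted to Ki via Cheng-Prusoff.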

[4] = target: T3, Adrenergic receptor alpha-2 (Rattus norvegicus, UniProt P22086+P19328+P22909); test: Displacement of [3H]yohimbine from rat brain cortex adrenergic alpha2 receptor after 30 mins by liquid scintillation counting
T3 sequence (P22086 whole entry): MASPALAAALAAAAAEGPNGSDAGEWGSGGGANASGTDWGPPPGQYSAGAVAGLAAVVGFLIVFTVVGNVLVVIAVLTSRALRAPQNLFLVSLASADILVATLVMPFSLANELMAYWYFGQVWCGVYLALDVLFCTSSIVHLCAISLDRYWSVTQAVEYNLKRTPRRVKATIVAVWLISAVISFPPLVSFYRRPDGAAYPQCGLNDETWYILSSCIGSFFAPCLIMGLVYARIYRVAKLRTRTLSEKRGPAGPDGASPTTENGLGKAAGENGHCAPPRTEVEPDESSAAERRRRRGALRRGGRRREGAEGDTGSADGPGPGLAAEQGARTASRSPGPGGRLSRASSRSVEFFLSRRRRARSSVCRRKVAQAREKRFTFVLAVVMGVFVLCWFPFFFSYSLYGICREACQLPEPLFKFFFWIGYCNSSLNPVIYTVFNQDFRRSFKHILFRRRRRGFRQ
T3 sequence (P19328 whole entry): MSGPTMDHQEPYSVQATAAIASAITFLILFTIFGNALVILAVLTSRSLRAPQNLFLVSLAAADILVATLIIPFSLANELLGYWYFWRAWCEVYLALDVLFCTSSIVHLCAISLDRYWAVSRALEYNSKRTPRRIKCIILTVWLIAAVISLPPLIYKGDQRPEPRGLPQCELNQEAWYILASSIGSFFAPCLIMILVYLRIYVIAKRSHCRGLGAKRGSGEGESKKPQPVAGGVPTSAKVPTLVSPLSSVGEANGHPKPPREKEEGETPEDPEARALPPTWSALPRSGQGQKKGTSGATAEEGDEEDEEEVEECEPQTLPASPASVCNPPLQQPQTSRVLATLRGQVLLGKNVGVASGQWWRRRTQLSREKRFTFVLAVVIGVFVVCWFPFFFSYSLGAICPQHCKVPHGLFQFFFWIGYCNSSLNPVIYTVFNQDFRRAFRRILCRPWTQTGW
T3 sequence (P22909 whole entry): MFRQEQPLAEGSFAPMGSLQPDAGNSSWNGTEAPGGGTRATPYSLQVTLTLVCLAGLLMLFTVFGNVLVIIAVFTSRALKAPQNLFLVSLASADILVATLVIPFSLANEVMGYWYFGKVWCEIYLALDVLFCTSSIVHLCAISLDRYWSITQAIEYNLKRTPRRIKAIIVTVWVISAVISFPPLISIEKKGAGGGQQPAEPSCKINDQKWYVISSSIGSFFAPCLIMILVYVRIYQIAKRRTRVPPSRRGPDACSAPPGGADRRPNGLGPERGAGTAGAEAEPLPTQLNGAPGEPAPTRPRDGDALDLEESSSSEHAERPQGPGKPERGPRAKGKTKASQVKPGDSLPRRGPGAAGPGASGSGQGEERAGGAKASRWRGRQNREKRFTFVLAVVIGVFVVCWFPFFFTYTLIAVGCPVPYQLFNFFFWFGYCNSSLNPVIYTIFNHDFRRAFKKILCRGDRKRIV
Procedure, shortened: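 Cortex homogenized in 5 mM Tris-HCl, 5 mM EDTA pH 7.3, spun three times at 50,000 g, resuspended in 50 mM Tris-HCl, 0.5 mM EDTA pH 7.5. [3H]yohimbine 1 nM final, 10 mg fresh tissue, 30 min at 25 °C. Phentolamine defined nonspecific binding. Ki by Cheng-Prusoff.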

[5] = target: T4, Adrenergic receptor alpha-1 (Rattus norvegicus, UniProt P15823+P23944+P43140); test: Displacement of [3H]prazosin from rat brain cortex adrenergic alpha1 receptor after 30 mins by liquid scintillation counting
T4 sequence (P15823 whole entry): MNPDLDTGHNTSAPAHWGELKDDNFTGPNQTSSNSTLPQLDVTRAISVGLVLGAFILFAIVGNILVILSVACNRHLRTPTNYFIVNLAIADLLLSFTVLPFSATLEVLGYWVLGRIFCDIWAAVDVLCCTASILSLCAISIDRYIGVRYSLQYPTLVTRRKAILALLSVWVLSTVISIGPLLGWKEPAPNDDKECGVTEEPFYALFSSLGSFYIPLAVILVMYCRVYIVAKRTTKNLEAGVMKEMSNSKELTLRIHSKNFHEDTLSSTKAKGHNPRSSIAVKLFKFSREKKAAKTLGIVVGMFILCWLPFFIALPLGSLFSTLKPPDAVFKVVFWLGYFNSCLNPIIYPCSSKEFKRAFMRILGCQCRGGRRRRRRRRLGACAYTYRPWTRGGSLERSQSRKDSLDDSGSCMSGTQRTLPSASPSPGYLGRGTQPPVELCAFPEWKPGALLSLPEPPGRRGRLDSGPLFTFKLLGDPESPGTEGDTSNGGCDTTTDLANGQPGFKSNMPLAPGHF
T4 sequence (P23944 whole entry): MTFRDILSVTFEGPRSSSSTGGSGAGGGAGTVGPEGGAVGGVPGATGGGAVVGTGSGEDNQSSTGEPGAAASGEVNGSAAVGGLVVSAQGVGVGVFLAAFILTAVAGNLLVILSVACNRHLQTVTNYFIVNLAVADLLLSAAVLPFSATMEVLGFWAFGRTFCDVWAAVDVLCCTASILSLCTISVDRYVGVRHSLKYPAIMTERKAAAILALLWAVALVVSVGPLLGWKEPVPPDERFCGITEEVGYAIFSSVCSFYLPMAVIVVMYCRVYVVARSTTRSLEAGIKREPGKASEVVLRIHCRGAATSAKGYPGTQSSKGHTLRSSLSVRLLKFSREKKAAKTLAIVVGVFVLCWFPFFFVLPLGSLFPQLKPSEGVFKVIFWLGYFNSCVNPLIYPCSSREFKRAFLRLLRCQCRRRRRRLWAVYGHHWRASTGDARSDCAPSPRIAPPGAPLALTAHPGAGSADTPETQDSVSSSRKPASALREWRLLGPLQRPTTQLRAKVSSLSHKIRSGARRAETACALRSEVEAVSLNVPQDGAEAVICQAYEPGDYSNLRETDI
T4 sequence (P43140 whole entry): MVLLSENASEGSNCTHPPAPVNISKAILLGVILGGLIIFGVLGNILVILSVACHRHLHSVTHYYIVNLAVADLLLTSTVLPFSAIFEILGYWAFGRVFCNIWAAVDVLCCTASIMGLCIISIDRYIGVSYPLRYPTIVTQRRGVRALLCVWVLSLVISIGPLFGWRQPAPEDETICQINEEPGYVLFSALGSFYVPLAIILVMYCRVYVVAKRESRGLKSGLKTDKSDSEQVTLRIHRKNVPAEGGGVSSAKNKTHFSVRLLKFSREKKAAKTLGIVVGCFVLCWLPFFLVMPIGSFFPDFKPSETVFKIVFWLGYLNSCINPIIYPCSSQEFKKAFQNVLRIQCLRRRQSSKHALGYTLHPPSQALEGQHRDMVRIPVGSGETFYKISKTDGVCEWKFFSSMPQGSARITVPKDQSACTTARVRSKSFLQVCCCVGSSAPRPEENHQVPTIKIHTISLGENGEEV
Procedure, shortened: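 Brain cortex homogenized in 50 mM Tris-HCl pH 7.2, spun twice at 50,000 g, resuspended in Tris-HCl pH 7.4. 0.4 nM [3H]prazosin final, 10 mg fresh tissue, 30 min at 25 °C. Nonspecific binding with phentolamine. GF/B filtration. Ki by Cheng-Prusoff from six-point triplicate curves.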

Ki [1] | Ki ([2]; read-out: Ki) [nM] | Ki ([3]; read-out: Ki) [nM] | Ki ([1]; read-out: Ki) [nM] | Ki [2] | Ki [3] | SMILES | other results
Not Active | 51.8 | > 10000 |  |  |  | N#C/N=C(\NCCCN1CCN(Cc2ccc3c(c2)OCO3)CC1)c1ccccn1 | Ki (D(1A) dopamine receptor): Not Active; Ki (D(2) dopamine receptor): Not Active; Ki [4]: 964 nM
 | 0.000185 | 6.67 | 3.28 |  |  | N#CNC(=NCCCN1CCN(c2cccc(Cl)c2)CC1)c1ccccn1 | IC50 [2]: 0.00025 nM; Ki (D(1A) dopamine receptor; read-out: Ki): > 10000 nM; Ki (D(2) dopamine receptor; read-out: Ki): > 10000 nM
Not Active | 21.5 | > 10000 |  |  |  | N#C/N=C(\NCCCN1CCN(C(=O)c2ccco2)CC1)c1ccccn1 | Ki (D(1A) dopamine receptor): Not Active; Ki (D(2) dopamine receptor): Not Active; Ki [4]: > 10000 nM
 |  |  | 597 | Not Active | Not Active | CCOCCN1CCN(CCCN/C(=N\C#N)c2ccccn2)CC1 | 
 | 904 | > 10000 | 28.8 |  |  | N#C/N=C(\NCCCN1CCN(c2ccccc2C#N)CC1)c1ccccn1 | 
Not Active | > 10000 | 0.0842 |  |  |  | COc1ccc(N2CCN(CCCN/C(=N\C#N)c3ccccn3)CC2)cc1 | Ki (D(1A) dopamine receptor; read-out: Ki): > 10000 nM; Ki (D(2) dopamine receptor; read-out: Ki): > 10000 nM; Ki [5]: > 10000 nM
Not Active | 27 | 170 |  |  |  | N#C/N=C(\NCCCN1CCN(c2ccccc2Cl)CC1)c1ccccn1 | 
 |  |  | 389 | Not Active | Not Active | COCCN1CCN(CCCN/C(=N\C#N)c2ccccn2)CC1 | 

SMILES | Ki [1] | Ki ([2]; read-out: Ki) [nM] | Ki ([3]; read-out: Ki) [nM] | Ki ([1]; read-out: Ki) [nM] | Ki [2] | Ki [3] | other results
C=CCN1CCN(CCCN/C(=N\C#N)c2ccccn2)CC1 |  |  |  | > 10000 | Not Active | Not Active | 
